Data on one substance can be found in paper PMC6551323 (Acta biomaterialia, 2018).

The format of this series is in vitro ADME, bovine. Particulars: healthy explants; 24 h absorption, 7-day desorption in 10x PBS. In a few lines: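 After 24 h uptake of 30 µM 5-FAM-labelled peptide at 37 °C, bovine cartilage disks were desorbed in 1x or 10x PBS with protease inhibitors for up to 7 days. The bath was changed daily and desorbed peptide was read by plate reader. % retention is moles remaining in tissue after desorption divided by moles taken up at 24 h. Mean ± SD, n=6–8 explants, ≥4 animals.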

For the substance (ARRRAARA)4 [CPC +16], the “% CPC desorbed in 10x PBS over 7 days” value is “about 40%”.
